# Published values gathered from unrelated publications.
# Lines come from different studies, so protocols differ.
# Cell line: MOLT-4
# Observed: cell growth or viability
Structure (SMILES),technique,time,IC50 [nM]
COc1cccc2c1C(=O)c1c(O)c3c(c(O)c1C2=O)C[C@@](O)(C(=O)CO)C[C@@H]3O[C@H]1C[C@H](N)[C@H](O)[C@H](C)O1,,96 h,2.61
Cc1c(-c2ccc(N3CCc4cccc(C(=O)Nc5nc6ccccc6s5)c4C3)nc2C(=O)O)cnn1CC12CC3CC(C1)CC(C(=O)NCCCCCCCCCCCCNc1cccc4c1C(=O)N(C1CCC(=O)NC1=O)C4=O)(C3)C2 (centres unmarked),MTS,48 h,49.4
O=C(NO)c1ccc(Cn2cnc3c(Nc4ccc(F)c(Cl)c4)ncnc32)cc1,MTT,72 h,660
O=C(CSc1nc2ccccc2s1)N/N=C/c1ccc(OCC(=O)Nc2ccc(Br)cc2)cc1,MTS,72 h,> 100000
Cc1ncsc1-c1ccc([C@H](C)NC(=O)[C@@H]2C[C@@H](O)CN2C(=O)[C@@H](NC(=O)CCCCCS(=O)(=O)NC(=O)c2nc(N3CCc4cccc(C(=O)Nc5nc6ccccc6s5)c4C3)ccc2-c2cnn(CC34CC5CC(CC(C5)C3)C4)c2C)C(C)(C)C)cc1,MTS,48 h,4
CN1CCC(NC2CCc3[nH]c4c(C(N)=O)ccc(-c5ccccc5Cl)c4c3C2)CC1 (centres unmarked),,96 h,18.7
O=C(NO)c1ccc(Cn2cnc3c(Nc4ccc(Cl)cc4)ncnc32)cc1,MTT,72 h,190
COc1cc([C@@H]2c3cc4c(cc3[C@@H](O[C@@H]3O[C@@H]5CO[C@@H](C)O[C@H]5[C@H](O)[C@H]3O)[C@H]3COC(=O)[C@H]23)OCO4)cc(OC)c1O,MTS,72 h,180
Cc1ncsc1-c1ccc([C@H](C)NC(=O)[C@@H]2C[C@@H](O)CN2C(=O)[C@@H](NC(=O)CCCCCCS(=O)(=O)NC(=O)c2nc(N3CCc4cccc(C(=O)Nc5nc6ccccc6s5)c4C3)ccc2-c2cnn(CC34CC5CC(CC(C5)C3)C4)c2C)C(C)(C)C)cc1,MTS,48 h,4.5
COc1ccc(Nc2ncnc3c2ncn3Cc2ccc(C(=O)NO)cc2)cc1,MTT,72 h,460
O=C(CSc1nc2ccccc2s1)N/N=C/c1ccc(OCC(=O)Nc2cccc(Br)c2)cc1,MTS,72 h,> 100000
CCS(=O)(=O)NC(=O)c1nc(N2CCc3cccc(C(=O)Nc4nc5ccccc5s4)c3C2)ccc1-c1cnn(CC23CC4CC(CC(C4)C2)C3)c1C,MTS,48 h,5.1
COc1ccc(Nc2ncnc3c2ncn3Cc2ccc(C(=O)Nc3ccccc3N)cc2)cc1,MTT,72 h,610
Cc1nc(Nc2ncc(C(=O)Nc3c(C)cccc3Cl)s2)cc(N2CC[C@H](O)C2)n1,ATP luminescence,72 h,> 10000
